Measured values from ChEMBL document CHEMBL4130378, “Discovery of pentacyclic triterpene 3β-ester derivatives as a new class of cholesterol ester transfer protein inhibitors” (Eur J Med Chem, 2017).
Blank lines part the entries; values can stand above or below the molecule they belong to.

Legend:
[1] = Octanol-water partition coefficient, log P of the compound at pH 7.4 by HPLC based shake flask method; assay type: physicochemical
[2] = target: T1, Cholesteryl ester transfer protein (Homo sapiens, UniProt P11597); experiment: Inhibition of recombinant human CETP after 3 hrs using fluorescent cholesteryl containing HDL after 3 hrs by fluorescence assay
T1 sequence (P11597 whole entry): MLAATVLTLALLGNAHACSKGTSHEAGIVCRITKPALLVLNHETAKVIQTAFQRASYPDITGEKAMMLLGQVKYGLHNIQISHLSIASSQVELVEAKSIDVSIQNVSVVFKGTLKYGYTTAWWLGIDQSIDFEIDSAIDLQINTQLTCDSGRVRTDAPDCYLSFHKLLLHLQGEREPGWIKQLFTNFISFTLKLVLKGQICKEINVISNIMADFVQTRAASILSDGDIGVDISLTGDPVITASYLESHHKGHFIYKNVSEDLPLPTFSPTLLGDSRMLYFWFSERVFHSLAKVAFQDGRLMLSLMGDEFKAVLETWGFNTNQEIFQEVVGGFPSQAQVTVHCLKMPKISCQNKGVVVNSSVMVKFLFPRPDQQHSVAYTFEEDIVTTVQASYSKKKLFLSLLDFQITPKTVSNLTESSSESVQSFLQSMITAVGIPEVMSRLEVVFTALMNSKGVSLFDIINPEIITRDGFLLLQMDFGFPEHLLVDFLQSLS

Mus musculus [3] = experiment: Antihyperlipidemic activity in transgenic ap2-CETPTg mouse model assessed as increase in plasma HDL cholesterol levels at 30 mg/kg, po qd for 14 days measured 2 hrs post dose on day 14 by automated lipid analyzer relative to control; assay type: functional
Outline: (§1)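 ap2-CETPTg mice, which express human CETP in adipose tissue. Oral 30 mg/kg once daily for two weeks in DMSO/cremophor/saline 3:4:93. Retro-orbital blood drawn 2 h after the day-14 dose. HDL-C, LDL-C, TG and TC measured on an automated lipid analyzer, mean ± SD (n ≥ 6), versus control group.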

[4] = MRT (0 to 48 hrs) in normal fed guinea pig at 30 mg/kg administered via oral gavage by LC-MS/MS analysis; assay type: ADME, organism-based, Cavia porcellus; details: in vivo
[5] = MRT (0 to infinity) in normal fed guinea pig at 30 mg/kg administered via oral gavage by LC-MS/MS analysis; assay type: ADME, organism-based, Cavia porcellus; details: in vivo
Mus musculus [6] = experiment: Hypolipidemic activity in transgenic ap2-CETPTg mouse model assessed as reduction in plasma LDL cholesterol levels at 30 mg/kg, po qd for 14 days measured 2 hrs post dose on day 14 by automated lipid analyzer relative to control; assay type: functional; parameters: scale not given: the % may be the effect or the level left; outline: as §1
Mus musculus [7] = experiment: Hypolipidemic activity in transgenic ap2-CETPTg mouse model assessed as reduction in plasma triglyceride levels at 30 mg/kg, po qd for 14 days measured 2 hrs post dose on day 14 by automated lipid analyzer relative to control; assay type: functional; parameters: scale not given: the % may be the effect or the level left; outline: as §1
Mus musculus [8] = experiment: Hypolipidemic activity in transgenic ap2-CETPTg mouse model assessed as reduction in plasma total cholesterol levels at 30 mg/kg, po qd for 14 days measured 2 hrs post dose on day 14 by automated lipid analyzer relative to control; assay type: functional; parameters: scale not given: the % may be the effect or the level left; outline: as §1
Cavia porcellus [9] = experiment: Antihyperlipidemic activity in normal fed guinea pig model assessed as increase in plasma HDL cholesterol level at 30 mg/kg administered via oral gavage as qd for 14 days measured 2 hrs post dose on day 14 relative to control; assay type: functional
Outline: (§2)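 Male guinea pigs, 12 weeks old, on normal diet. Gavage at 30 mg/kg once daily for two weeks. Retro-orbital plasma collected 2 h after dosing on day 14. HDL-C and LDL-C reported as mean ± SD (n ≥ 6) versus vehicle control group.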

Cavia porcellus [10] = experiment: Hypolipidemic activity in normal fed guinea pig model assessed as reduction in plasma LDL cholesterol levels at 30 mg/kg administered via oral gavage as qd for 14 days measured 2 hrs post dose on day 14 relative to control; assay type: functional; parameters: scale not given: the % may be the effect or the level left; outline: as §2
Cavia porcellus [11] = experiment: Antihyperlipidemic activity in high-fat fed guinea pig model assessed as increase in plasma HDL cholesterol level at 30 mg/kg administered via oral gavage as qd for 14 days measured 2 hrs post dose on day 14 relative to control; assay type: functional
Outline: (§3)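 Male guinea pigs, 12 weeks old, fed a high-fat diet (2.5% coconut oil, 0.25% cholesterol) for two weeks. Gavage at 30 mg/kg once daily for two weeks while the diet continued. Plasma taken retro-orbitally 2 h after the day-14 dose. HDL-C, LDL-C, TG and TC reported as mean ± SD (n ≥ 6) versus the untreated high-fat model group.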

Cavia porcellus [12] = experiment: Hypolipidemic activity in high-fat fed guinea pig model assessed as reduction in plasma LDL cholesterol levels at 30 mg/kg administered via oral gavage as qd for 14 days measured 2 hrs post dose on day 14 relative to control; assay type: functional; parameters: scale not given: the % may be the effect or the level left; outline: as §3
Cavia porcellus [13] = experiment: Hypolipidemic activity in high-fat fed guinea pig model assessed as reduction in plasma triglyceride levels at 30 mg/kg administered via oral gavage as qd for 14 days measured 2 hrs post dose on day 14 relative to control; assay type: functional; parameters: scale not given: the % may be the effect or the level left; outline: as §3
Cavia porcellus [14] = experiment: Hypolipidemic activity in high-fat fed guinea pig model assessed as reduction in plasma total cholesterol levels at 30 mg/kg administered via oral gavage as qd for 14 days measured 2 hrs post dose on day 14 relative to control; assay type: functional; parameters: scale not given: the % may be the effect or the level left; outline: as §3
Cavia porcellus [15] = experiment: Toxicity in normal fed guinea pig model assessed as effect on systolic blood pressure at 30 mg/kg administered via oral gavage as qd for 14 days; assay type: organism-based; details: in vivo, 336 h
Cavia porcellus [16] = experiment: Toxicity in high-fat fed guinea pig model assessed as effect on systolic blood pressure at 30 mg/kg administered via oral gavage as qd for 14 days; assay type: organism-based; details: in vivo, 336 h
[17] = AUC (0 to 48 hrs) in normal fed guinea pig at 30 mg/kg administered via oral gavage by LC-MS/MS analysis; assay type: ADME, organism-based, Cavia porcellus; parameters: time < 48 hr, dose 30 mg/kg, route oral; details: in vivo
[18] = AUC (0 to infinity) in normal fed guinea pig at 30 mg/kg administered via oral gavage by LC-MS/MS analysis; assay type: ADME, organism-based, Cavia porcellus; parameters: dose 30 mg/kg, route oral, time infinity; details: in vivo
[19] = Cmax in normal fed guinea pig at 30 mg/kg administered via oral gavage by LC-MS/MS analysis; assay type: ADME, organism-based, Cavia porcellus; parameters: dose 30 mg/kg, route oral; details: in vivo
[20] = Tmax in normal fed guinea pig at 30 mg/kg administered via oral gavage by LC-MS/MS analysis; assay type: ADME, organism-based, Cavia porcellus; details: in vivo
[21] = Terminal half life in normal fed guinea pig at 30 mg/kg administered via oral gavage by LC-MS/MS analysis; assay type: ADME, organism-based, Cavia porcellus; details: in vivo, read-out: beta t1/2 (converted)
[22] = Aqueous solubility of the compound; assay type: physicochemical; details: buffer
Cavia porcellus [23] = experiment: Drug metabolism in normal fed guinea pig assessed as formation of oleanolic acid at 30 mg/kg administered via oral gavage by LC-MS/MS analysis; assay type: ADME, organism-based; details: in vivo

Compound: Cc1cc(C)c2c(c1)[C@@H](N(Cc1cc(C(F)(F)F)cc(C(F)(F)F)c1)c1nnn(C)n1)CCCN2C[C@H]1CC[C@H](C(=O)O)CC1 [EVACETRAPIB]
logD [1]: 0.51

Compound: C[C@H]1[C@H](C)CC[C@]2(C(=O)O)CC[C@]3(C)C(=CC[C@@H]4[C@@]5(C)CC[C@H](OC(=O)CCCC(=O)O)C(C)(C)[C@@H]5CC[C@]43C)[C@H]12
IC50 ([2]; read-out: IC50): 3.4 µM

Compound: CCC(CC)CC1(C(=O)Nc2ccccc2SC(=O)C(C)C)CCCCC1 [DALCETRAPIB]
logD [1]: 0.92

Compound: CC1(C)CC[C@]2(C(=O)O)CC[C@]3(C)C(=C2C1)CC[C@@H]1[C@@]2(C)CC[C@H](OC(=O)CCCC(=O)O)C(C)(C)[C@@H]2CC[C@]13C
IC50 ([2]; read-out: IC50): 10.3 µM

Compound: C=C(C)[C@@H]1CC[C@]2(C(=O)O)CC[C@]3(C)[C@H](CC[C@@H]4[C@@]5(C)CC[C@H](OC(=O)CCCC(=O)O)C(C)(C)[C@@H]5CC[C@]43C)[C@@H]12
IC50 ([2]; read-out: IC50): 38 µM

Compound: C=C(C)[C@@H]1CC[C@]2(C(=O)O)CC[C@]3(C)[C@H](CC[C@@H]4[C@@]5(C)CC[C@H](O)C(C)(C)[C@@H]5CC[C@]43C)[C@@H]12 [BETULINIC ACID]
IC50 [2]: Not Active

More lines, main results first:

IC50 ([2]; read-out: IC50): 23.1 µM
Compound: CC1(C)CC[C@]2(C(=O)O)CC[C@]3(C)C(=CC[C@@H]4[C@@]5(C)CC[C@H](OC(=O)CCC(=O)NCCS(=O)(=O)O)C(C)(C)[C@@H]5CC[C@]43C)[C@@H]2C1

IC50 ([2]; read-out: IC50): 7 µM
Compound: CC1(C)CC[C@]2(C(=O)O)CC[C@]3(C)C(=CC[C@@H]4[C@@]5(C)CC[C@H](OC(=O)CCCCC(=O)O)C(C)(C)[C@@H]5CC[C@]43C)[C@@H]2C1

IC50 ([2]; read-out: IC50): 2.3 µM
MRT last [4]: 14.9 h
MRT inf [5]: 23.4 h
logD [1]: 0.49
AUC(0-t) at 48 h [17]: 9340 ng·h/mL
AUC(0-inf) [18]: 10900 ng·h/mL
Cmax [19]: 1270 ng/mL
Tmax [20]: 1.46 h
half-life [21]: 18.8 h
solubility [22]: Soluble
Drug metabolism (Cavia porcellus [23]): Metabolite_Detected
Compound: CC1(C)CC[C@]2(C(=O)O)CC[C@]3(C)C(=CC[C@@H]4[C@@]5(C)CC[C@H](OC(=O)c6ccccc6C(=O)O)C(C)(C)[C@@H]5CC[C@]43C)[C@@H]2C1
Activity (Mus musculus [3]): 11.1%
Activity (Mus musculus [6]): 34.2%
Activity (Mus musculus [7]): 29.3%
Activity (Mus musculus [8]): 5.8%
Activity (Cavia porcellus [9]): 32.3%
Activity (Cavia porcellus [10]): 19.8%
Activity (Cavia porcellus [11]): 72.8%
Activity (Cavia porcellus [12]): 40.8%
Activity (Cavia porcellus [13]): 27.3%
Activity (Cavia porcellus [14]): 20.3%
Activity (Cavia porcellus [15]): Non-Toxic
Activity (Cavia porcellus [16]): Non-Toxic
